Experimental findings from ChEMBL document CHEMBL4359830, “Discovery and structure-activity relationship of novel diphenylthiazole derivatives as BTK inhibitor with potent activity against B cell lymphoma cell lines” (Eur J Med Chem, 2019) are described below.

In general, inhibition refers to how much of the control response was suppressed. A higher inhibition goes with strong suppression. What is called IC50 is the concentration at which inhibition is half-maximal.

The subject of assay [1] is Ramos. Nature of the assay: Potency index, ratio of ibrutinib IC50 to compound IC50 for antiproliferative activity against human Ramos cells. The assay is classed as functional.
Assay [2] deals with Raji. The assay can be described thus: Antiproliferative activity against human Raji cells at 40 uM measured after 72 hrs by CCK-8 assay relative to control. The assay is classed as functional. As to conditions: for inhibition at 40 µM: Homo sapiens, Raji, 72 h. The gist of the method: (§1)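 Ramos or Raji cells in RPMI-1640 with 10% FBS and 1% penicillin-streptomycin at 37 °C, 5% CO2. Seeded at 2000–3000 cells/well one day before compound addition. Exposure 72 h, then CCK-8 with absorbance at 450 nm. […] Single-point inhibition at 40 µM reported as mean ± standard deviation.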
In general terms: Formazan colour is commonly taken as a measure of viable cells.

Assay [3] relates to Ramos. The assay can be described thus: Antiproliferative activity against human Ramos cells measured after 72 hrs by CCK-8 assay. The assay is classed as functional, cell-based. An outline of the steps:
as §1

For assay [4], the system named is Raji. Nature of the assay: Antiproliferative activity against human Raji cells measured after 72 hrs by CCK-8 assay. In kind it is functional, cell-based. The gist of the method: as §1
The test system of assay [5] is Ramos. The assay can be described thus: Antiproliferative activity against human Ramos cells at 40 uM measured after 72 hrs by CCK-8 assay relative to control. In kind it is functional. As to conditions: for inhibition at 40 µM: Homo sapiens, Ramos, 72 h. The gist of the method:
as §1

Assay [6] addresses Tyrosine-protein kinase BTK (Homo sapiens, UniProt Q06187). The assay can be described thus: Inhibition of human recombinant full length N-terminal His tagged BTK expressed in baculovirus infected Sf9 cells using poly (Glu,Tyr) 4:1 as substrate measured after 60 mins in presence of ATP by ADP-Glo kinase assay. Background: ADP-Glo turns the ADP formed in a reaction into a luminescent signal.

Assay [7] relates to Ramos. The assay can be described thus: Induction of apoptosis in human Ramos cells assessed as viable cells at 5 uM measured after 15 mins by Annexin-V-APC staining-based flow cytometric analysis (reference value: 96.5 %). The assay is classed as functional. (In flow cytometry, cells or beads pass a laser one at a time.)
Assay [8] has as its system Ramos. Nature of the assay: Induction of apoptosis in human Ramos cells assessed as early apoptotic cells at 5 uM measured after 15 mins by Annexin-V-APC staining-based flow cytometric analysis (reference value: 0.14 %). In kind it is functional.
Assay [9] has as its system Ramos. Nature of the assay: Induction of apoptosis in human Ramos cells assessed as late apoptotic cells at 5 uM measured after 15 mins by Annexin-V-APC staining-based flow cytometric analysis (reference value: 1.85 %). The assay is classed as functional.
The subject of assay [10] is Ramos. The assay can be described thus: Cell cycle arrest in human Ramos cells assessed as accumulation at S phase at 1 uM measured after 48 hrs by propidium iodide/RNase staining based flow cytometric analysis (reference value: 56.35 %). The assay is classed as functional.
Assay [11] relates to Raji. Nature of the assay: Induction of apoptosis in human Raji cells assessed as viable cells at 5 uM measured after 15 mins by Annexin-V-APC staining-based flow cytometric analysis (reference value: 97.5 %). The assay is classed as functional.
Assay [12] relates to Raji. Nature of the assay: Induction of apoptosis in human Raji cells assessed as late apoptotic cells at 5 uM measured after 15 mins by Annexin-V-APC staining-based flow cytometric analysis (reference value: 0.57 %). In kind it is functional.
Assay [13] deals with Raji. Nature of the assay: Cell cycle arrest in human Raji cells assessed as accumulation at G0/G1 phase at 1 uM measured after 48 hrs by propidium iodide/RNase staining based flow cytometric analysis (reference value: 48.68 %). In kind it is functional.
Assay [14] has as its system Raji. Nature of the assay: Cell cycle arrest in human Raji cells assessed as accumulation at S phase at 1 uM measured after 48 hrs by propidium iodide/RNase staining based flow cytometric analysis (reference value: 33.18 %). The assay is classed as functional.
The test system of assay [15] is Ramos. Nature of the assay: Cell cycle arrest in human Ramos cells assessed as accumulation at G0/G1 phase at 1 uM measured after 48 hrs by propidium iodide/RNase staining based flow cytometric analysis (reference value: 37.66 %). The assay is classed as functional.
The test system of assay [16] is Ramos. The assay can be described thus: Cell cycle arrest in human Ramos cells assessed as accumulation at G2/M phase at 1 uM measured after 48 hrs by propidium iodide/RNase staining based flow cytometric analysis (reference value: 5.98 %). The assay is classed as functional.
Assay [17] has as its system Ramos. Nature of the assay: Induction of apoptosis in human Ramos cells assessed as necrotic cells at 5 uM measured after 15 mins by Annexin-V-APC staining-based flow cytometric analysis (reference value: 1.50 %). The assay is classed as functional.
The test system of assay [18] is Raji. The assay can be described thus: Cell cycle arrest in human Raji cells assessed as accumulation at G2/M phase at 1 uM measured after 48 hrs by propidium iodide/RNase staining based flow cytometric analysis (reference value: 18.14 %). In kind it is functional.
Assay [19] concerns Raji. The assay can be described thus: Induction of apoptosis in human Raji cells assessed as early apoptotic cells at 5 uM measured after 15 mins by Annexin-V-APC staining-based flow cytometric analysis (reference value: 0.021 %). The assay is classed as functional.
Assay [20] relates to Raji. The assay can be described thus: Induction of apoptosis in human Raji cells assessed as necrotic cells at 5 uM measured after 15 mins by Annexin-V-APC staining-based flow cytometric analysis (reference value: 1.87 %). The assay is classed as functional.
The subject of assay [21] is Raji. Nature of the assay: Potency index, ratio of ibrutinib IC50 to compound IC50 for antiproliferative activity against human Raji cells. The assay is classed as functional.

Tyrosine-protein kinase BTK, sequence (Q06187 whole entry): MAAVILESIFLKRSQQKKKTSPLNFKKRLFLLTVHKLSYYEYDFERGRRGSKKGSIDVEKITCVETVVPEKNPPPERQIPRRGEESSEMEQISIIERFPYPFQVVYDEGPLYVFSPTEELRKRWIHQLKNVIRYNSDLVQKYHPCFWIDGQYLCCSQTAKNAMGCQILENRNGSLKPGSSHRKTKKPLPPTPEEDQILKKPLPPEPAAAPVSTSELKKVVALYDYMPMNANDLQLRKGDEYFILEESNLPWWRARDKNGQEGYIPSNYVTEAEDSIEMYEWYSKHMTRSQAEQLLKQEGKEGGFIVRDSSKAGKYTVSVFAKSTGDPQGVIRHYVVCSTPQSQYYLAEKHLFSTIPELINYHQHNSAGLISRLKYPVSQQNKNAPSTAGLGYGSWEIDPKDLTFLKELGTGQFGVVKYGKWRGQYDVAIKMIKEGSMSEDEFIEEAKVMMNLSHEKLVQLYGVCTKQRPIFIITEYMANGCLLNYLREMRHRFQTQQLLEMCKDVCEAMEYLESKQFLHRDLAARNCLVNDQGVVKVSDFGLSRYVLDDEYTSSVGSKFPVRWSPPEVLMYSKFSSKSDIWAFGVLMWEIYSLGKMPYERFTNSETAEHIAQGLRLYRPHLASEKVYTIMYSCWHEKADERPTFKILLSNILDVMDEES

For the compound `CN1CCN(c2ccc(Nc3nc(-c4cccc(NC(=O)c5ccccc5F)c4)sc3C(N)=O)cc2)CC1`, the “Ratio IC50” value in the assay on Ramos [1] came to 10. Moreover, the inhibition at 40 µM in the assay with Raji [2] came out at 97.3%; in the assay with Ramos [5], 95.5%. The results for the IC50 (in the assay with Ramos [3]; in the assay on Raji [4]; in assay [6]) were 1360 nM, 3270 nM and 2670 nM, respectively.
Consider `C=CC(=O)N1CCC[C@@H](n2nc(-c3ccc(Oc4ccccc4)cc3)c3c(N)ncnc32)C1` [IBRUTINIB], for which the “inhibition (INH)” value with Raji [2] worked out at 76.23%; in the assay with Ramos [5], 81.2%. Further, the Activity in the assay with Ramos [7] was 89.1%; in the assay on Ramos [8], 0.13%; in the assay on Ramos [9], 5.88%; in the assay with Ramos [10], 28.73%; with Raji [11], 94.8%; in the assay with Raji [12], 1.14%. The Activity stood at 70.42% in the assay on Raji [13]; 14.66% in the assay on Raji [14]; 68.45% with Ramos [15]; 2.81% in the assay on Ramos [16]; 4.92% with Ramos [17]; 14.92% in the assay with Raji [18]. The results for the Activity in the assay with Raji [19] and with Raji [20] were 0.01% and 4.01%, respectively. Also, the half-maximal inhibitory concentration (IC50) was found to be 14700 nM in the assay with Ramos [3] and 16000 nM in the assay with Raji [4].
Turning to `O=C(Nc1cccc(-c2nc(Nc3ccc(N4CCOCC4)cc3)c(C(=O)O)s2)c1)c1ccc(F)cc1`, the inhibition at 40 µM in the assay on Raji [2] was 96.4%; in the assay with Ramos [5], 90.5%. For the same compound, the half-maximal inhibitory concentration (IC50) in the assay on Ramos [3] was determined as 3510 nM; with Raji [4], 1200 nM; in [6], 1120 nM. In the assay on Raji [21], the “Ratio IC50” value was found to be 13.
Regarding `CN1CCN(c2ccc(Nc3nc(-c4cccc(NC(=O)c5ccc(F)cc5)c4)sc3C(N)=O)cc2)CC1`, the “Ratio IC50” value in the assay on Ramos [1] worked out at 10. In addition, the inhibition at 40 µM in the assay with Raji [2] came to 95.3%; in the assay on Ramos [5] it was 95.9%. Moreover, the figures for the IC50 (with Ramos [3]; in the assay with Raji [4]; in assay [6]) were 1420 nM, 2820 nM and 862 nM, respectively.
In the case of `CCOC(=O)c1sc(-c2cccc(NC(=O)c3ccccc3F)c2)nc1Nc1ccc(N2CCN(C)CC2)cc1`, the results for the inhibition at 40 µM with Raji [2] and with Ramos [5] were 89.8% and 96.3%, respectively. Besides, the figures for the IC50 (in the assay with Ramos [3]; in the assay with Raji [4]; in assay [6]) were 2000 nM, 9270 nM and 2100 nM, respectively.
On the same counts, the results for `NC(=O)c1sc(-c2cccc(NC(=O)c3ccc(C(F)(F)F)cc3)c2)nc1Nc1ccc(C(=O)N2CCOCC2)cc1` are 43.8%, 83.8%, 29800 nM, 75300 nM and 617 nM.
On to `CN1CCN(c2ccc(Nc3nc(-c4cccc(NC(=O)c5ccc(Cl)cc5)c4)sc3C(N)=O)cc2)CC1`, for which, in the assay on Ramos [1], the “Ratio IC50” value is 10. The inhibition at 40 µM was 92.6% in the assay with Raji [2] and 99% in the assay on Ramos [5]. Further, the half-maximal inhibitory concentration (IC50) was found to be 1360 nM with Ramos [3], 5700 nM with Raji [4] and 614 nM in [6].
Consider `CN1CCN(c2ccc(Nc3nc(-c4cccc(NC(=O)c5ccccc5)c4)sc3C(N)=O)cc2)CC1`, for which the inhibition at 40 µM was determined as 91.3% with Raji [2] and 98.1% with Ramos [5]. Moreover, the half-maximal inhibitory concentration (IC50) in the assay on Ramos [3] was 1760 nM; with Raji [4] it was 6360 nM; in assay [6], 159 nM.
